From ChEMBL document CHEMBL3046597, “Synthesis of new carboxylesterase inhibitors and evaluation of potency and water solubility” (Chem Res Toxicol, 2001)
Values after ≈ are worked out from the molar mass of the structure shown.

How the values were obtained:
[1] = molecular target: T1, Liver carboxylesterase B-1 (Rattus norvegicus, UniProt Q63010); experiment: Inhibition of carboxylesterase in Fischer 344 Rattus norvegicus (rat) liver microsomes using p-nitrophenyl acetate as substrate incubated for 5 min prior to substrate addition measured for 2 min by spectrophotometric analysis
T1 sequence (Q63010 whole entry): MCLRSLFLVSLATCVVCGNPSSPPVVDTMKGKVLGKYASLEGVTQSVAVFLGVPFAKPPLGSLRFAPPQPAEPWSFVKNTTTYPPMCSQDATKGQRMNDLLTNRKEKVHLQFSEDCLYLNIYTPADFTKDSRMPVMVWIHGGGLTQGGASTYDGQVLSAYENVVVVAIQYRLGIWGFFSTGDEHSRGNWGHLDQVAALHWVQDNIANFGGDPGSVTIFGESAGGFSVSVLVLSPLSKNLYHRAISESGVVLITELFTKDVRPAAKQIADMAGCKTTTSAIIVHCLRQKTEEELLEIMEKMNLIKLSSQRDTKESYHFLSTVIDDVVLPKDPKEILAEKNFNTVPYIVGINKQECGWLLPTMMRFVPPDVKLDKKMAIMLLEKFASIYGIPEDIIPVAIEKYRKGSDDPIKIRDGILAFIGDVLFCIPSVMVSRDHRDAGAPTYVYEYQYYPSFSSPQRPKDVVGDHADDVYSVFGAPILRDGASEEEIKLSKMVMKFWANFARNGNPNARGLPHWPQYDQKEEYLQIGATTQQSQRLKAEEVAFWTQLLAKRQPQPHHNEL
Procedure, shortened: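 Livers from 8-week-old rats, perfused with 1% KCl; 100000g microsomal pellet solubilized in 1% n-octyl β-D-glucopyranoside and recentrifuged. Assayed at 0.8 mg/mL protein in 0.1 M sodium phosphate pH 7.4, 30 °C. PNPA 0.5 mM final, read at 405 nm. DMF ≤1%, solvent-corrected.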

[2] = molecular target: T2, Juvenile hormone esterase (Trichoplusia ni, UniProt P30809+P30810); experiment: Inhibition of Trichoplusia ni (cabbage looper) juvenile hormone esterase isolated from fifth-intsar larval stage using [3H]JH 3 as substrate incubated for 10 min prior to substrate addition measured after 15 min by liquid scintillation counting; assay type: protein assay
T2 sequence (P30809 whole entry): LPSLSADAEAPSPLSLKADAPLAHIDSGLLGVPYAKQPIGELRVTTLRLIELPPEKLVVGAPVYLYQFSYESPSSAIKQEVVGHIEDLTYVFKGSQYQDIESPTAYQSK
T2 sequence (P30810 whole entry): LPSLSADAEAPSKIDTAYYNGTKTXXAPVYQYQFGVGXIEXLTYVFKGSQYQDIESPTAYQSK
Procedure, shortened: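 Day-2 fifth-instar larval hemolymph collected with PTU, spun at 1000g, diluted 1:1 in 0.1 M phosphate pH 7.4 with 0.01% PTU, then diluted 300-fold in 0.1 M sodium phosphate pH 7.4 containing 0.1 mg/mL BSA. Inhibitors (DMF ≤1%) preincubated at 30 °C. JH III 5 µM final, 30 °C. Isooctane partition, aqueous-phase radioactivity counted.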

Liver carboxylesterase = molecular target: T3, Liver carboxylesterase (Sus scrofa, UniProt Q29550); experiment: Inhibition of Sus scrofa (pig) carboxylesterase isolated from liver in using p-nitrophenyl acetate as substrate incubated for 5 min prior to substrate addition measured for 2 min by spectrophotometric analysis
T3 sequence (Q29550 whole entry): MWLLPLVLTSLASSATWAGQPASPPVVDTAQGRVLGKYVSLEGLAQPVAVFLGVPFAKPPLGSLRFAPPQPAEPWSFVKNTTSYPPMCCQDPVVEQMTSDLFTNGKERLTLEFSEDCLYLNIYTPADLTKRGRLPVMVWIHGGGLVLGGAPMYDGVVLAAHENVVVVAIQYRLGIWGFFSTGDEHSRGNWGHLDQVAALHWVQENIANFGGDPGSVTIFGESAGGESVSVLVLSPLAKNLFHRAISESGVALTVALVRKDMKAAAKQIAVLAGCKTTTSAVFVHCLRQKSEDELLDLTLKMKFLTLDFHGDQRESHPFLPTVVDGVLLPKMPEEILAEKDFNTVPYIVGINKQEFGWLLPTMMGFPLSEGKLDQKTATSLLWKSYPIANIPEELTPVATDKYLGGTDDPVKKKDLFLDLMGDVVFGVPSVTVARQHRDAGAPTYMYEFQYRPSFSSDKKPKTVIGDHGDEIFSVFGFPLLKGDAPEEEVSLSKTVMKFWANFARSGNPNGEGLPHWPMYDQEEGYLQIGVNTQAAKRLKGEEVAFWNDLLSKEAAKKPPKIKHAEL
Procedure, shortened: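 Crude porcine liver carboxylesterase, partially purified, working solution 0.02 mg total protein/mL (0.3 units/mL) in 0.1 M sodium phosphate, pH 7.4; […]. Inhibitors from DMF stocks (≤1% DMF, solvent-corrected). PNPA at 0.5 mM final, 30 °C, kinetic read at 405 nm.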

[3] = Solubility of the compound in sodium phosphate buffer at pH 7.4; assay type: physicochemical

Q: For `O=S(=O)(CCc1ccccc1)CC(O)(O)C(F)(F)F`, which IC50 [1] is on record?
A: 1500 nM

Q: What about the IC50 [2] of the same compound?
A: 1780 nM

Q: What about the IC50 (Liver carboxylesterase) of the same compound?
A: 3390 nM

Q: With `CCCCCCCCCCSCC(=O)C(F)(F)F` as the compound, how does the IC50 [1] read?
A: 115 nM

Q: And the IC50 [2]?
A: 20 nM

Q: What about the IC50 (Liver carboxylesterase) of the same compound?
A: 135 nM

Q: What does the source list for `CCCCCCCCCCCCSCC(=O)C(F)(F)F`?
A: IC50 [1]: 164 nM; IC50 [2]: 15 nM; IC50 (Liver carboxylesterase): 119 nM

Q: Which IC50 [1] does the source give for `CCCCCCSCC(=O)C(F)(F)F` here?
A: 54.6 nM

Q: What about the IC50 (Liver carboxylesterase) of the same compound?
A: 54.3 nM

Q: Which results are given for `CCCCCCS(=O)(=O)CC(O)(O)C(F)(F)F`?
A: IC50 [1]: 1290 nM; IC50 [2]: 354 nM; IC50 (Liver carboxylesterase): 39000 nM

Q: With `CCCCCCCCS(=O)(=O)CC(O)(O)C(F)(F)F` as the compound, how does the IC50 [1] read?
A: 24.5 nM

Q: And the solubility [3]?
A: 1500 µM (≈ 460 µg/mL)

Q: And the IC50 [2]?
A: 147 nM

Q: What about the IC50 (Liver carboxylesterase) of the same compound?
A: 5640 nM

Q: For `O=C(CSCCc1ccccc1)C(F)(F)F`, which IC50 [1] is on record?
A: 162 nM

Q: What about the IC50 (Liver carboxylesterase) of the same compound?
A: 75.3 nM

Q: Which IC50 [1] does the source give for `CCCCCCCCCCCCS(=O)(=O)CC(O)(O)C(F)(F)F` here?
A: 10.3 nM

Q: And the IC50 [2]?
A: 191 nM

Q: And the IC50 (Liver carboxylesterase)?
A: 473 nM

Q: What does the source list for `CCCCCCCCCCS(=O)(=O)CC(O)(O)C(F)(F)F`?
A: IC50 [1]: 6.3 nM; IC50 [2]: 119 nM; IC50 (Liver carboxylesterase): 1420 nM

Q: With `CCCCCCCCSCC(=O)C(F)(F)F` as the compound, how does the IC50 [1] read?
A: 37.2 nM

Q: And the solubility [3]?
A: 200 µM (≈ 51.3 µg/mL)

Q: And the IC50 [2]?
A: 1.6 nM

Q: What about the IC50 (Liver carboxylesterase) of the same compound?
A: 36.8 nM
